Positions count from the first letter of the chain named. ≈ marks a conversion by molar mass, not a printed value. Where two headings read alike, the source gives them in different places.
Columns and labels:
E. coli LeuRS (EcLeuRS) = E. coli LeuRS (EcLeuRS) (Escherichia coli, UniProt P07813); assay: Aminoacylation inhibition; type: biochemical
Summary of the method: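 Aminoacylation at 37°C with [3H]leucine, started with 4 mM ATP, in Tris-HCl pH 7.5 buffer. Each LeuRS was used at equal activity, i.e. forming 10 pmol Leu-tRNALeu in 5 min. At least six test-compound concentrations were tested. IC50 was taken from a fitted dose-response curve, as the mean of at least two independent experiments.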

E. coli = assay: Broth microdilution MIC, E. coli; type: cell-based; conditions: Escherichia coli
Summary of the method: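 Broth microdilution per CLSI M7-A7 in Mueller Hinton broth. About […] E. coli was exposed to serial test-compound dilutions for 24 h at 37°C. MIC was the lowest concentration suppressing visible growth. Ampicillin was used to monitor susceptibility.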

[1] = tested on: E. coli strains containing pET30a-eclrs; assay: MIC upon overexpression of EcLeuRS; type: cell-based, Escherichia coli; conditions: induced by IPTG
Summary of the method: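 E. coli transformants carrying pET30a-eclrs, with the empty pET30a vector strain as control. Both were induced with 10 μM IPTG and tested by broth microdilution in Mueller Hinton broth (37°C, 24 h). MICs were read as the lowest concentration without visible growth and compared between the two strains.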

SpLeuRS = target: T1, SpLeuRS (Streptococcus pneumoniae serotype 4, UniProt Q97SS0); assay: Post-transfer editing; type: biochemical; conditions: 5 or 50 μM ZCL039, 1 μM [3H]Met-SptRNALeu
T1 sequence (Q97SS0 1-833): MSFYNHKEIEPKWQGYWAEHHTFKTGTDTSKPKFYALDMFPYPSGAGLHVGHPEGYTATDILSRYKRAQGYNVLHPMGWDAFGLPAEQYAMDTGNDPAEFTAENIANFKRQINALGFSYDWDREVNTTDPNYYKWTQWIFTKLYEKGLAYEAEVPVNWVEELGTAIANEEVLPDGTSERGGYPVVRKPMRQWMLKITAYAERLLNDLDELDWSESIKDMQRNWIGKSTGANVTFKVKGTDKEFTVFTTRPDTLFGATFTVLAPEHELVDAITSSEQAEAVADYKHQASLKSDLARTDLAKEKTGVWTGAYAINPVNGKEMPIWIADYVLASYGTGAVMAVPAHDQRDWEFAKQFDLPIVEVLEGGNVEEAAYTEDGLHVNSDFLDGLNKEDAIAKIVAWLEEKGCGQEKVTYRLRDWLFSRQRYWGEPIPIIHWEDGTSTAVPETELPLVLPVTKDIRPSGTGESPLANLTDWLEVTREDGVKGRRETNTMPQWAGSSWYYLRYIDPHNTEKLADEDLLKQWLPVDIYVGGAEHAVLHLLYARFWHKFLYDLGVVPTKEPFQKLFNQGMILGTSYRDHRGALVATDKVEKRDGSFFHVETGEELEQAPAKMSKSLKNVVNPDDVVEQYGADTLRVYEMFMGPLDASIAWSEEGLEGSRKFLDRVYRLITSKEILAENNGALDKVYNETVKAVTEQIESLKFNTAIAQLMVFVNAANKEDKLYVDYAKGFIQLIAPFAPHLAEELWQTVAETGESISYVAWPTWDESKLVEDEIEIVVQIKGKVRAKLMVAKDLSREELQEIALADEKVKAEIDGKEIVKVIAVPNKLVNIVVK
Summary of the method: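 Enzyme and test compound were preincubated 20 min. Substrate was mischarged with the EcLeuRS-D345A editing mutant (30 min, 37°C), then acid-phenol extracted. Controls: DMSO, and no-enzyme spontaneous hydrolysis. Means of three experiments.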

SpLeuRS T252R = target: T2, SpLeuRS T252R (Streptococcus pneumoniae serotype 4, UniProt Q97SS0, T252R); assay: Aminoacylation by SpLeuRS T252R mutant; type: biochemical; conditions: 50 μM ZCL039
T2 sequence (Q97SS0 1-833 T252R): T1 sequence (Q97SS0 1-833) with T252R
Summary of the method: (§1)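 Aminoacylation at 37°C, started with 4 mM ATP. Point mutants were made by site-directed mutagenesis. The MmLinker chimera has CP1 Lys226–Thr411 replaced by a nonapeptide. Means of three independent experiments.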

SpLeuRS-MmLinker = assay: Aminoacylation by SpLeuRS-MmLinker chimeric mutant; type: biochemical, Streptococcus pneumoniae; conditions: 50 μM ZCL039
Summary of the method: as §1

Sequence of E. coli LeuRS (EcLeuRS) (P07813 whole entry): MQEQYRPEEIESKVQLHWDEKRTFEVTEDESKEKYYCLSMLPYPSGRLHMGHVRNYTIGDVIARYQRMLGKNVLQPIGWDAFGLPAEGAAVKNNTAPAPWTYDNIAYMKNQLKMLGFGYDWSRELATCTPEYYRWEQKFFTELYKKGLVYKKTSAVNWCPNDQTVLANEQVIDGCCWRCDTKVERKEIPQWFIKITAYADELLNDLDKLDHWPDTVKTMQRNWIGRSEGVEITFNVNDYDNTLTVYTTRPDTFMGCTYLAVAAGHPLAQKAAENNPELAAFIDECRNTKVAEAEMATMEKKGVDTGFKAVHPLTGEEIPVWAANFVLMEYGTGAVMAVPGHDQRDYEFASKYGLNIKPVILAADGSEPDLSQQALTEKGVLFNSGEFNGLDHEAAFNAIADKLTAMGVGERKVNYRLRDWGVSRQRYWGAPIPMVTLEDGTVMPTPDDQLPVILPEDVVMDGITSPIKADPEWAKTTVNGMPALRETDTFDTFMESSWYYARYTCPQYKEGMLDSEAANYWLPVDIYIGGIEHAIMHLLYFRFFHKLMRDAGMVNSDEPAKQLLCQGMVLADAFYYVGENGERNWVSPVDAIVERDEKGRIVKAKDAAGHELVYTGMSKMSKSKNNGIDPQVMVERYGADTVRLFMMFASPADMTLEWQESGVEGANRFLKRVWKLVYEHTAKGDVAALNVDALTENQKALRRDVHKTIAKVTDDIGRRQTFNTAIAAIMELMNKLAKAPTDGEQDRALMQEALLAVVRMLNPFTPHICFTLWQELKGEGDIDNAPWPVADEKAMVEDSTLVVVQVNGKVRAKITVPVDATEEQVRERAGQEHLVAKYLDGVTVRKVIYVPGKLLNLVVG

OB1OCc2ccc(C(O)c3ccccc3)cc21 (centres unmarked) [ZCL039, [6-(1-phenyl-1-hydroxylmethyl)]-1,3-dihydro-1-hydroxy-2,1-benzoxaborole]
IC50 (E. coli LeuRS (EcLeuRS)): 8.25 ± 1.2 µM | IC50 towards SpLeuRS relative to EcLeuRS (E. coli LeuRS (EcLeuRS); printed as higher): 5 fold | MIC (E. coli; 24 h, read-out: MIC, Bacteria, E. coli): 60 mg/L (≈ 250 µM) | MIC (E. coli; read-out: MIC, E. coli strains containing pET30a): 60 mg/L (≈ 250 µM) | Increase in the MIC, pET30a-eclrs vs pET30a [1]: over 4 fold | Effect on hydrolysis of mischarged Met-SptRNALeu (editing) (SpLeuRS): severely block | Effect on synthetic activity of T252R mutant (SpLeuRS T252R): did not affect | Effect on tRNA charging activity of SpLeuRS-MmLinker (SpLeuRS-MmLinker): not affected

Reference: publication PMC3747510 (Scientific Reports, 2013)
